# Assays:
# [1] = Tested for cytotoxicity by using brine shrimp lethality test; format: organism-based; settings: artemia, in vivo
# MCF7 = test: Tested in vitro for cytotoxicity against MCF-7 breast cancer cells; format: functional; settings: Homo sapiens, read-out: ED50 (the source's name)
# Summary of the method: (§1)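 Seven-day in vitro cytotoxicity assay in human tumour cell lines (A-549 lung carcinoma, MCF-7 breast carcinoma, HT-29 colon carcinoma), run by standard protocols; adriamycin tested alongside.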
# A549 = test: Tested in vitro for cytotoxicity against A-549 lung cancer cells; format: functional; settings: Homo sapiens, read-out: ED50 (the source's name); summary of the method: as §1
# HT-29 = test: Tested in vitro for cytotoxicity against H-29 colon cancer cells; format: functional; settings: Homo sapiens, read-out: ED50 (the source's name); summary of the method: as §1
Structure (SMILES),LC50 [1],EC50 (MCF7),EC50 (A549),EC50 (HT-29)
CCCCCCCCCC[C@@H](O)[C@H]1CC[C@H]([C@H]2CC[C@H]([C@H](O)CCCCCCCCCC[C@H](O)CC3=C[C@H](C)OC3=O)O2)O1,0.0256 µg/mL,0.852 µg/mL,0.00843 µg/mL,
CCCCCCCCCC[C@@H](C(C)=O)[C@H]1CC[C@H]([C@H]2CC[C@H]([C@@H](CCCC[C@H](CCCC[C@@H](C)CCC3=C[C@H](C)OC3=O)C(C)=O)C(C)=O)O2)O1,0.0057 µg/mL,,,
CCCCCC[C@H](O)CCC[C@@H](O)[C@H]1CC[C@H]([C@H]2CC[C@H]([C@H](O)CCCCCCCCC[C@@H](C)CCC3=C[C@H](C)OC3=O)O2)O1,0.0049 µg/mL,,,
COc1cccc2c1C(=O)c1c(O)c3c(c(O)c1C2=O)C[C@@](O)(C(=O)CO)C[C@@H]3O[C@H]1C[C@H](N)[C@H](O)[C@H](C)O1 [DOXORUBICIN],0.257 µg/mL,0.0176 µg/mL,0.000104 µg/mL,0.000153 µg/mL
CCCCCCCCCC[C@@H](O)[C@H]1CC[C@H]([C@H]2CC[C@H]([C@H](O)CCCCCCCCC[C@@H](C)CCC3=C[C@H](C)OC3=O)O2)O1,4600 µg/mL,,,
